High-throughput results deposited in PubChem by several laboratories.
An excerpt weighted towards active compounds, which were near 5.5% of everything screened.
STAT3 blocker: reduces IL-6 driven STAT3 reporter signal; 0.89% of 190,000 active; inhibition, % at 5.5 µM; U3A cells, IL-6 STAT3-luciferase reporter, luminescence; host cell line lacks STAT1;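 active means inhibition above the mean inhibition across all screened compounds plus 3 SD, cut at about 44% in these data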;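 further: 0% = DMSO only wells and 100% = 100 µM nifuroxazide control wells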
HSV replic up: increases HSV replication in cells; HSV replication augmentation in cells, fold increase; maximum fold increase; 0.005% of 220,000 active; AID 1956; in the data active means maximum fold increase above about 1.5; inconclusive means no clear call, values can overlap the other calls; tested in PC3 cells
STAT3 act: increases IL-6 driven STAT3 reporter signal; AID 871; 0.91% of 190,000 active; U3A cells, IL-6 STAT3-luciferase reporter, luminescence; 100% = signal with IL-6 EC80 alone; activation (% of control), % at 5.6 µM;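 active means activation above the screen-wide mean of compound activation plus 3 SD, cut at about 130% in these data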;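 further: 0% = background luminescence of wells with medium and substrate only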
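Material: STAT1-lacking human U3A cells, STAT3 luciferase reporter | Benchmarks: IL-6-only wells as 100% reference | Probe or stimulus: IL-6 (33 ng/mL) | Timing: Compound 1 h, then IL-6 6 h at 37 °C | Detection: Luminescence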
Cl transport mod: modulators of human KCC2 chloride dependent transport | Q9H2X9 | KCC2 cells, thallium flux FluoZin-2 fluorescence | 2.2% of 190,000 active | B-score of Tl+ flux slope (higher = more flux/activation; lower = inhibition) at 10 µM;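 active means thallium flux slope and its plate-corrected score both differing from the plate sample mean at a set confidence after two filtering rounds, in either direction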;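 further: slope of fluorescence scaled to starting intensity during 10 to 20 s after thallium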
STAT1 blocker: inhibitors of IFN-gamma induced STAT1 signaling; AID 920; 0.35% of 200,000 active; inhibition, % at 5.5 µM; NIH 3T3 STAT1-luciferase reporter, luminescence;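 active means inhibition above a set limit, the mean inhibition across all tested compounds plus 3 SD, cut at about 34% in these data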;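 further: 0% = IFN-gamma with DMSO and 100% = IFN-gamma with 300 µM nifuroxazide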
STAT1 activator: STAT1 signaling activation; activation (% of control), % at 5.5 µM; 2.6% of 200,000 active; NIH 3T3 STAT1-luciferase reporter, IFN-gamma, luminescence; 100% = IFN-gamma alone, no compound;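 active means activation above the screen-wide mean activation plus 3 SD, cut at about 130% in these data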;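 further: raw ratio to IFN-gamma control signal so 100% means no change and 0% no light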
KCC2 sec1: confirmation of human KCC2 transport modulators; shares compounds with Cl transport mod; HEK293-KCC2, thallium flux, FluoZin2 fluorescence; active compounds read high; normalised thallium flux (F/F0 slope) at 10 µM; 15% of 3,700 active; AID 1713;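 active means thallium flux slope above the same plate's solvent-only control mean plus 3 SD; inconclusive means the two replicate wells disagree; inactive means no significant difference from solvent-only control wells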
KCC2 bumet counter: thallium flux despite bumetanide block in KCC2 cells, secondary assay 3. normalized thallium flux at 10 µM. AID 1714. shares compounds with Cl transport mod. HEK293-KCC2 + bumetanide/ouabain, thallium flux FluoZin2; active compounds read high. 49% of 3,700 active;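 active means thallium entry rate above the same plate's blocked-transporter control wells by more than 3 SD; inconclusive means the two repeat wells disagree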;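 further: raw slope of fluorescence over initial fluorescence between 10 and 20 s after thallium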
KCC2 sec2: KCC2 (human) modulation, second secondary assay. shares compounds with Cl transport mod. HEK293-KCC2, thallium flux FluoZin2 fluorescence; actives lie on both sides; F/F0 rise rate, 10–20 s post-thallium. normalized thallium flux at 10 µM. 23% of 3,700 active. AID 1715;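 active means thallium flux slope more than 3 SD above or below the plate's solvent-only control mean, mostly below; inconclusive means the two repeat wells disagreed; inactive means no significant shift from solvent-only controls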;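 further: raw slope with 0.1% DMSO as baseline and bumetanide as block control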
HEK293 Tl flux: acts in parental HEK cells, KCC2 counter-screen; shares compounds with Cl transport mod; HEK293 parental cells, thallium flux FluoZin2, ouabain; baseline-ratio fluorescence slope, 10–20 s after thallium; thallium flux rate (normalised fluorescence) at 10 µM; 46% of 3,700 active;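 active means thallium flux rate significantly above the same plate's solvent-only control wells, beyond their mean plus 3 SD; inconclusive means the two replicate wells gave conflicting results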
KCC2 retest ouab: modulates human KCC2 on retest with ouabain; shares compounds with Cl transport mod; 48% of 3,700 active; raw Tl+ flux slope (below DMSO = inhibition, above = activation) at 10 µM; HEK293-KCC2, thallium flux FluoZin2 fluorescence; bidirectional: low = inhibitor, high = activator;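 active means thallium flux slope beyond 3 SD from same-plate DMSO control mean in most replicates, usually higher, sometimes lower; inconclusive means repeat tests gave conflicting results; inactive means no significant difference from controls in most replicates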;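 further: slope of initial-normalized fluorescence between seconds 10 and 20 after thallium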
HEK counter2: counter-screen for KCC2 modulators: effect in parental HEK293 cells. shares compounds with Cl transport mod. thallium flux FluoZin-2 fluorescence slope. thallium flux slope at 10 µM. 33% of 3,700 active. AID 1718;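 active means thallium flux slope above the same plate's solvent-control mean plus 3 SD in both duplicate wells; inconclusive means duplicate wells that disagreed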;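 further: run without ouabain in cells lacking the KCC2 cotransporter; slope of fluorescence scaled to its starting value between 10 and 20 s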
An asterisk follows results filed as active; i = inactive; ? = inconclusive; . = no result shown.

SMILES	STAT3 blocker	HSV replic up	STAT3 act	Cl transport mod	STAT1 blocker	STAT1 activator	KCC2 sec1	KCC2 bumet counter	KCC2 sec2	HEK293 Tl flux	KCC2 retest ouab	HEK counter2
CCc1c(C)[nH]c2ccccc2c1=O	16.4	i	91.3	7.59*	11.3	88.5	0.00692	?	0.0273	0.00772	0.0189	0.0103
CC(=O)c1sc(-c2ccc(F)cc2)cc1NS(=O)(=O)c1ccc(C)cc1	.	i	.	9.96*	.	.	0.0106	0.00642	0.0358	0.0077	0.0234	0.0104
O=C(O)c1cc(-c2ccc(O)cc2)on1	17.0	i	91.0	0.0881	-1.4	99.4	.	.	.	.	.	.
CCc1oc2ccccc2c1C(=O)c1cc(Br)c(O)c(Br)c1	-8.7	i	109.8	-1.6	3.4	96.9	0.00673	0.0188*	0.0222*	0.0111*	?	?
O=c1c2[nH]c3ccc(F)cc3c2ncn1CCC1=CCCCC1	.	i	.	-0.234	.	.	.	.	.	.	.	.
CCc1c(C)sc(NC(=O)c2cc(C)no2)c1C#N	10.2	i	98.9	-0.312	-8.9	108.1	.	.	.	.	.	.
O=C(COC(=O)C12CC3CC(CC(C3)C1)C2)NCCc1ccccc1	0.2	i	100.0	0.154	0.4	99.6	.	.	.	.	.	.
N/C(=N\OC(=O)Nc1ccccc1)c1ncc([N+](=O)[O-])s1	.	i	.	0.546	.	.	.	.	.	.	.	.
CC1CCN(C2CC(=O)N(c3ccccc3)C2=O)CC1 (centres undefined)	4.1	i	98.4	-0.0589	-12.0	109.2	.	.	.	.	.	.
Cc1ccc(NC(=S)NC(NC(=O)c2ccco2)C(Cl)(Cl)Cl)cc1 (centres undefined)	8.7	i	92.8	8.16*	9.2	86.2	0.00739	0.00435	0.029	0.00794	0.0176	0.0106
CC1(C)OC(c2ccccc2)=C/C(=C\C=N\NC(=O)c2ccncc2)O1	.	i	.	-0.0649	.	.	.	.	.	.	.	.
Cc1c(Cl)cccc1N=c1c([N+](=O)[O-])nn(-c2ccccc2)n1O	-10.5	i	108.9	6.02*	-11.0	102.8	0.00629	0.00472	0.0273	0.00783	0.0189	0.00963
O=C(O)c1ccc(C=C(c2nc3ccccc3s2)c2nc3ccccc3s2)cc1	5.9	i	98.1	-5.25*	-4.3	102.2	0.00766	0.00681	0.0311	0.00621	0.0173	0.00951
COc1ccc(NC(=O)Nc2cccc(OC)c2)cc1	3.0	i	103.7	.	-18.2	116.7	.	.	.	.	.	.
Cc1nc(CNC(=O)c2cc(COc3ccc(F)cc3Cl)on2)cs1	17.6	i	93.9	-4.6*	3.2	96.3	0.00651	0.00638	0.0329	0.00426	0.0146*	0.0112
Cc1ccc(C2(C(F)(F)F)NC(=O)N3CCCN=C3S2)cc1 (centres undefined)	17.8	.	90.0	3.93*	3.9	96.9	0.00527	0.00389	0.0309	0.00707	0.0182	0.00951
O=C(CNC(=O)c1ccncc1)N/N=C/c1ccccc1[N+](=O)[O-]	9.5	i	102.1	0.37	-6.4	105.1	.	.	.	.	.	.
O=C(c1ccccc1NS(=O)(=O)c1ccc(Cl)cc1)N1CCc2ccccc21	3.3	i	96.7	6.1*	8.7	92.1	0.0113	0.0445*	0.0303	0.013*	0.0535*	0.0112*
COc1ccccc1NC(=O)c1ccccc1-c1nc(-c2ccccc2OC)no1	5.8	i	97.7	4.04*	-0.5	97.9	0.00808	0.00524	0.0323	0.00348	0.0193	0.0112
CCCCCCCCNC(=O)C(CCC(=O)OCc1ccccc1)NC(C)=O (centres undefined)	-7.6	i	107.4	.	5.0	92.5	0.00558	0.00428	0.0226*	?	0.013*	0.00992
COc1ccc(C=C2C(=O)c3ccccc3C2=O)cc1O	2.9	i	105.3	-1.67	1.6	96.7	.	.	.	.	.	.
CCc1ccc(CN(C)CC(=O)Nc2sccc2C#N)cc1	3.8	i	100.8	-0.419	8.0	92.9	.	.	.	.	.	.
CCOc1ccc(N2C(=O)C3Sc4[nH]c(=O)sc4C(c4ccc(OC)c(OC)c4)C3C2=O)cc1 (centres undefined)	.	i	.	-3.84	.	.	.	.	.	.	.	.
CN(C)CCNC(=O)c1ccc(Cl)s1	-2.4	i	101.8	7.33*	-2.6	102.4	0.00989	0.00673	0.0318	0.00744	0.0501	?
Oc1ccc(N=Nc2ccc3c(c2)OCO3)c2ccccc12	.	i	.	9.01*	.	.	0.0155	0.0107*	0.028	0.0115*	0.0202*	0.012
SMILES	STAT3 blocker	HSV replic up	STAT3 act	Cl transport mod	STAT1 blocker	STAT1 activator	KCC2 sec1	KCC2 bumet counter	KCC2 sec2	HEK293 Tl flux	KCC2 retest ouab	HEK counter2
Cc1ccc2nc3sc(C(=O)Nc4c(C)[nH]c(=O)[nH]c4=O)c(N)c3cc2c1	4.8	i	95.4	-0.00102	7.1	93.6	.	.	.	.	.	.
O=C(O)C/C(=C\c1cccc(NC(=O)c2ccccc2Cl)c1)c1nc2ccccc2s1	.	i	.	-4.09*	.	.	0.00541	0.00507	0.0219*	?	0.0103*	0.0101
Cc1ccc(OCC(=O)NCC(=O)n2nc(C)cc2C)cc1	-5.6	.	107.3	-1.67	6.0	94.5	0.00578	0.00472	0.0282*	0.00791	0.0182	0.0109
O=C(NCCCCc1ccccc1)C1CC(c2ccccc2C(F)(F)F)=NO1 (centres undefined)	.	i	.	-4.18*	.	.	0.00797	0.00443	0.0233*	0.00636	0.0163*	0.00982
Brc1ccc(/C=C/C=N/Nc2nc3ccccc3s2)cc1	-7.0	i	112.8	1.5	-23.2	120.8	.	.	.	.	.	.
CCOc1ccc(NC(=S)NC(=O)c2ccco2)cc1	.	i	.	184*	.	.	0.0627*	0.183*	0.0479*	0.109*	0.0976*	0.0407*
CC(C)OCCCn1c(-c2ccc(Br)cc2)c[nH]c1=S	6.3	i	96.3	9.46*	11.1	87.7	0.0094	0.0435*	0.0357	0.0201*	0.0399*	0.013*
CC1(C)CC(=O)C=C(Nc2ccc(C(=O)O)cc2)C1	2.6	i	97.4	0.676	1.7	98.4	.	.	.	.	.	.
